In ChEMBL document CHEMBL4346654 (Eur J Med Chem, 2019):
Values after ≈ are worked out from the molar mass of the structure shown.

Assays:
Assay type in all cases: functional
[1] = system: Staphylococcus aureus; assay: Antibacterial activity against MLS-resistant Staphylococcus aureus PU 32 expressing inducible ermA gene assessed as reduction in microbial growth by CLSI based two-fold broth dilution method
[2] = system: Streptococcus pneumoniae; assay: Antibacterial activity against erythromycin-susceptible Streptococcus pneumoniae ATCC49619 assessed as reduction in microbial growth by CLSI based two-fold broth dilution method
[3] = system: Streptococcus pneumoniae; assay: Bactericidal activity against erythromycin-susceptible Streptococcus pneumoniae ATCC49619 pretreated followed by subculture in absence of compound measured after 24 hrs
Outline: (§1)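 Isolates were identified by 16S rDNA sequencing. MIC was determined by CLSI-recommended two-fold broth dilution. For MBC, samples from 1–8 fold MIC were transferred to culture medium and subcultured for 24 h without antibiotic.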

[4] = system: Haemophilus influenzae; assay: Antibacterial activity against azithromycin-susceptible Haemophilus influenzae ATCC 49247 assessed as reduction in microbial growth by CLSI based two-fold broth dilution method
[5] = system: Streptococcus pneumoniae; assay: Selectivity ratio of MBC to MIC for erythromycin-susceptible Streptococcus pneumoniae ATCC49619; outline: as §1
[6] = system: Streptococcus pneumoniae; assay: Antibacterial activity against Streptococcus pneumoniae 07P390 expressing constitutive ermB gene assessed as reduction in microbial growth by CLSI based two-fold broth dilution method
[7] = system: Streptococcus pneumoniae; assay: Antibacterial activity against penicillin-susceptible Streptococcus pneumoniae PU 09 expressing mef gene assessed as reduction in microbial growth by CLSI based two-fold broth dilution method
[8] = system: Streptococcus pneumoniae; assay: Bactericidal activity against penicillin-susceptible Streptococcus pneumoniae PU 09 expressing mef gene pretreated followed by subculture in absence of compound measured after 24 hrs; outline: as §1
[9] = system: Streptococcus pneumoniae; assay: Selectivity ratio of MBC to MIC for penicillin-susceptible Streptococcus pneumoniae PU 09 expressing mef gene; outline: as §1
[10] = system: Haemophilus influenzae; assay: Bactericidal activity against azithromycin-susceptible Haemophilus influenzae ATCC 49247 pretreated followed by subculture in absence of compound measured after 24 hrs; outline: as §1
[11] = system: Haemophilus influenzae; assay: Selectivity ratio of MBC to MIC for azithromycin-susceptible Haemophilus influenzae ATCC 49247; outline: as §1
[12] = system: Streptococcus pyogenes; assay: Antibacterial activity against MLS-resistant Streptococcus pyogenes 01-968 expressing inducible ermB gene assessed as reduction in microbial growth by CLSI based two-fold broth dilution method
[13] = system: Streptococcus pyogenes; assay: Bactericidal activity against MLS-resistant Streptococcus pyogenes 01-968 expressing inducible ermB gene pretreated followed by subculture in absence of compound measured after 24 hrs
Outline: (§2)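 MBC assay. Following MIC determination by CLSI standard two-fold broth dilution, samples at 1–8 fold MIC were transferred to fresh culture medium. They were subcultured for 24 h without antibiotic. Isolates were identified by 16S rDNA sequencing. S. aureus ATCC 29213 was used as a control strain.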

[14] = system: Streptococcus pyogenes; assay: Selectivity ratio of MBC to MIC for MLS-resistant Streptococcus pyogenes 01-968 expressing inducible ermB gene
Outline: (§3)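 MBC/MIC ratio. MIC was measured by CLSI standard two-fold broth dilution. MBC was measured by transferring samples at 1–8 fold MIC to culture medium and subculturing for 24 h without antibiotic. Isolates were identified by 16S rDNA sequencing.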

[15] = system: Staphylococcus aureus; assay: Bactericidal activity against MLS/methicillin-resistant Staphylococcus aureus PU 32 expressing inducible ermA gene pretreated followed by subculture in absence of compound measured after 24 hrs; outline: as §2
[16] = system: Staphylococcus aureus; assay: Selectivity ratio of MBC to MIC for MLS/methicillin-resistant Staphylococcus aureus PU 32 expressing inducible ermA gene; outline: as §3
[17] = system: Staphylococcus aureus; assay: Antibacterial activity against MLS-resistant Staphylococcus aureus PU 20 expressing constitutive ermC gene assessed as reduction in microbial growth by CLSI based two-fold broth dilution method
[18] = system: Staphylococcus aureus; assay: Bactericidal activity against MLS-resistant Staphylococcus aureus PU 20 expressing constitutive ermC gene pretreated followed by subculture in absence of compound measured after 24 hrs; outline: as §2
[19] = system: Streptococcus pneumoniae; assay: Bactericidal activity against Streptococcus pneumoniae 07P390 expressing constitutive ermB gene pretreated followed by subculture in absence of compound measured after 24 hrs; outline: as §1

SMILES	MIC [1] [µg/mL]	MIC [2] [µg/mL]	MBC [3] [µg/mL]	MIC [4] [µg/mL]	Selectivity ratio [5]	MIC [6] [µg/mL]	MIC [7] [µg/mL]	MBC [8] [µg/mL]	Selectivity ratio [9]	MBC [10] [µg/mL]	Selectivity ratio [11]	MIC [12] [µg/mL]	MBC [13] [µg/mL]	Selectivity ratio [14]	MBC [15] [µg/mL]	Selectivity ratio [16]	MIC [17] [µg/mL]	MBC [18] [µg/mL]	MBC [19] [µg/mL]
CC[C@H]1OC(=O)[C@H](C)[C@@H](O[C@H]2C[C@@](C)(OC)[C@@H](O)[C@H](C)O2)[C@H](C)[C@@H](O[C@@H]2O[C@H](C)C[C@H](N(C)C)[C@H]2O)[C@](C)(OC)C[C@@H](C)C(=O)[C@H](C)[C@@H](O)[C@]1(C)O [CLARITHROMYCIN]	32	0.062	0.25 (≈ 0.334 µM)	4	4	> 32	4	32 (≈ 42.8 µM)	8	8 (≈ 10.7 µM)	2	8	> 64	>8	> 256	>8	> 256	–	–
CC[C@H]1OC(=O)[C@@](C)(F)C(=O)[C@H](C)[C@@H](O[C@@H]2O[C@H](C)C[C@H](N(C)C)[C@H]2O)[C@](C)(OC)C[C@@H](C)/C(=N\OCC#Cc2cncc(N)c2)[C@H](C)[C@H]2OC(=O)O[C@@]21C	0.5	0.25	0.5 (≈ 0.644 µM)	16	2	> 32	4	4 (≈ 5.15 µM)	1	32 (≈ 41.2 µM)	2	0.062	> 0.5	>8	> 4	>8	> 256	–	–
CC[C@H]1OC(=O)[C@@](C)(F)C(=O)[C@H](C)[C@@H](O[C@@H]2O[C@H](C)C[C@H](N(C)C)[C@H]2O)[C@](C)(OC)C[C@@H](C)/C(=N\OCC#Cc2cncc(C(N)=O)c2)[C@H](C)[C@H]2OC(=O)O[C@@]21C	1	0.25	1 (≈ 1.24 µM)	16	4	> 32	2	2 (≈ 2.48 µM)	1	32 (≈ 39.8 µM)	2	0.125	> 1	>8	> 8	>8	> 256	–	–
CC[C@H]1OC(=O)[C@@](C)(F)C(=O)[C@H](C)[C@@H](O[C@@H]2O[C@H](C)C[C@H](N(C)C)[C@H]2O)[C@](C)(OC)C[C@@H](C)/C(=N\OCC#Cc2ccc(N)nc2)[C@H](C)[C@H]2OC(=O)O[C@@]21C	1	0.25	0.5 (≈ 0.644 µM)	16	2	> 32	2	2 (≈ 2.57 µM)	1	32 (≈ 41.2 µM)	2	0.125	> 1	>8	> 8	>8	256	> 256	–
CC[C@H]1OC(=O)[C@@](C)(F)C(=O)[C@H](C)[C@@H](O[C@@H]2O[C@H](C)C[C@H](N(C)C)[C@H]2O)[C@](C)(OC)C[C@@H](C)/C(=N\OCC#Cc2ccc([N+](=O)[O-])nc2)[C@H](C)[C@H]2OC(=O)O[C@@]21C	0.25	0.125	0.125 (≈ 0.155 µM)	16	1	> 32	1	4 (≈ 4.96 µM)	4	32 (≈ 39.7 µM)	2	0.016	0.062 (≈ 0.0768 µM)	4	2 (≈ 2.48 µM)	8	128	> 256	–
CC[C@H]1OC(=O)[C@@](C)(F)C(=O)[C@H](C)[C@@H](O[C@@H]2O[C@H](C)C[C@H](N(C)C)[C@H]2O)[C@](C)(OC)C[C@@H](C)/C(=N\OCC#Cc2cncc(NC(C)=O)c2)[C@H](C)[C@H]2OC(=O)O[C@@]21C	1	0.062	0.25 (≈ 0.305 µM)	8	4	> 32	4	4 (≈ 4.88 µM)	1	16 (≈ 19.5 µM)	2	0.125	> 1	>8	> 8	>8	> 256	–	–
CC[C@H]1OC(=O)[C@@](C)(F)C(=O)[C@H](C)[C@@H](O[C@@H]2O[C@H](C)C[C@H](N(C)C)[C@H]2O)[C@](C)(OC)C[C@@H](C)/C(=N\OC/C=C/c2ccc3ncc(C(=O)O)cc3c2)[C@H](C)[C@H]2OC(=O)O[C@@]21C	4	1	2 (≈ 2.33 µM)	32	2	32	16	32 (≈ 37.3 µM)	2	64 (≈ 74.6 µM)	2	0.062	> 0.5	>8	> 32	>8	> 256	–	> 32
CC[C@H]1OC(=O)[C@@](C)(F)C(=O)[C@H](C)[C@@H](O[C@@H]2O[C@H](C)C[C@H](N(C)C)[C@H]2O)[C@](C)(OC)C[C@@H](C)/C(=N\OC/C=C/c2cncc(N)c2)[C@H](C)[C@H]2OC(=O)O[C@@]21C	0.5	0.125	0.125 (≈ 0.16 µM)	8	1	> 32	1	1 (≈ 1.28 µM)	1	16 (≈ 20.5 µM)	2	0.031	> 0.25	>8	> 4	>8	256	> 256	–
CC[C@H]1OC(=O)[C@@](C)(F)C(=O)[C@H](C)[C@@H](O[C@@H]2O[C@H](C)C[C@H](N(C)C)[C@H]2O)[C@](C)(OC)C[C@@H](C)/C(=N\OC/C=C/c2cncc(C(=O)O)c2)[C@H](C)[C@H]2OC(=O)O[C@@]21C	8	0.25	0.5 (≈ 0.619 µM)	32	2	> 32	8	16 (≈ 19.8 µM)	2	32 (≈ 39.6 µM)	1	0.5	> 4	>8	> 64	>8	> 256	–	–
CC[C@H]1OC(=O)[C@@](C)(F)C(=O)[C@H](C)[C@@H](O[C@@H]2O[C@H](C)C[C@H](N(C)C)[C@H]2O)[C@](C)(OC)C[C@@H](C)/C(=N\OCC#Cc2cncc(C#N)c2)[C@H](C)[C@H]2OC(=O)O[C@@]21C	0.5	0.125	0.125 (≈ 0.159 µM)	8	1	> 32	1	2 (≈ 2.54 µM)	2	16 (≈ 20.3 µM)	2	0.25	> 2	>8	> 4	>8	128	> 256	–
